Results published in ChEMBL document CHEMBL4699542, “Design and synthesis of novel methoxypyridine-derived gamma-secretase modulators” (Bioorg Med Chem, 2020).
pIC50: −log10 of the molar value. Values after ≈ are worked out from the molar mass of the structure shown.

Experiments:
[1] = Kinetic aqueous solubility of the compound in pH 7.4 PBS buffer by UV/Visible absorbance analysis; type: physicochemical; conditions: read-out: Kinetic_solubility
Summary of the method: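 Kinetic solubility determined in PBS at pH 7.4 by UV/Vis absorbance, reported in μM.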

Gamma-secretase = assay: Modulation of gamma secretase in human SH-SY5Y cells overexpressing wild type APP751 assessed as inhibition of amyloid beta (35 to 42 residues) formation incubated for overnight by ELISA; type: cell-based
Summary of the method: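 SHSY5Y-APP751 cells plated at 75K/well and incubated overnight at 37 °C, then treated 24 h over 10 concentrations ([…]–10 μM, 1:3.16 steps, in duplicate). Medium Aβ42 measured by sandwich ELISA (Aβ35–42 capture, AP-conjugated Aβ1–12 detection, CDP-Star luminescence) against an Aβ42 standard curve.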

[2] = Metabolic stability in mouse liver microsomes assessed as parent compound remaining at 1 uM incubated for 30 mins; type: ADME, Microsome; conditions: 0.5 h
Summary of the method: (§1)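 Test compound at 1 μM incubated 30 min with human, rat or mouse liver microsomes (1 mg/mL); parent remaining expressed as %.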

Cytochrome P450 1A2 = biological target: T1, Cytochrome P450 1A2 (Homo sapiens, UniProt P05177); assay: Inhibition of recombinant CYP1A2 (unknown origin) by fluorescence-based assay; type: ADME
T1 sequence (P05177 whole entry): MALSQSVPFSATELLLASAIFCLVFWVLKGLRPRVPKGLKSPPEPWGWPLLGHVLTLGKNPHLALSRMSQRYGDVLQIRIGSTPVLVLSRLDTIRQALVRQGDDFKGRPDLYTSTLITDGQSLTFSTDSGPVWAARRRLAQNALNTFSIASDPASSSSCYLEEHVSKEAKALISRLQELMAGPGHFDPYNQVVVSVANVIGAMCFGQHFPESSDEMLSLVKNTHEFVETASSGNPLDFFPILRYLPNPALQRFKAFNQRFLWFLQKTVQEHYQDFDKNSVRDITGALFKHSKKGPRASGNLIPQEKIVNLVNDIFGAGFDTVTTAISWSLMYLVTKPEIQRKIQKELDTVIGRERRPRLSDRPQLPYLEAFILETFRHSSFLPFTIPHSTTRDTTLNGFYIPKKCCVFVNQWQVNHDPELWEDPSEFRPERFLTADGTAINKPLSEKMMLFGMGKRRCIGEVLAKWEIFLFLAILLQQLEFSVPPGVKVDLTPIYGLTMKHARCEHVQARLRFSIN
Summary of the method: (§2)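 Recombinant CYP isoforms (five tested) screened for inhibition in fluorescence-based assays; IC50 in μM.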

Cytochrome P450 2D6 = Cytochrome P450 2D6 (Homo sapiens, UniProt P10635); assay: Inhibition of recombinant CYP2D6 (unknown origin) by fluorescence-based assay; type: ADME; summary of the method: as §2
Sequence of Cytochrome P450 2D6 (P10635 whole entry): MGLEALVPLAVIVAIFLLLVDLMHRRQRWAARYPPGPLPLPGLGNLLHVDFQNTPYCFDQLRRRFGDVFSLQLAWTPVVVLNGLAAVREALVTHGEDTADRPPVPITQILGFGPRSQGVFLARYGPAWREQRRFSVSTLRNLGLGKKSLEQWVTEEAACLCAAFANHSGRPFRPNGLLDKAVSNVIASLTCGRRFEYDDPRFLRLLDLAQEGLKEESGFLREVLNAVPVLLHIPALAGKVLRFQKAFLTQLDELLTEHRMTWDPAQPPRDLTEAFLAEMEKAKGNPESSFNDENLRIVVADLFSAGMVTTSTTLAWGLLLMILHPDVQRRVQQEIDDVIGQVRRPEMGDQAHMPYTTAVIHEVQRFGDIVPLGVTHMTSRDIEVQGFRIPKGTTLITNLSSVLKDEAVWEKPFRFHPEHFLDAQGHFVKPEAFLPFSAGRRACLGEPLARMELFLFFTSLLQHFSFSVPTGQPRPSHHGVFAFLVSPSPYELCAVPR

Cytochrome P450 3A4 = Cytochrome P450 3A4 (Homo sapiens, UniProt P08684); assay: Inhibition of recombinant CYP3A4 (unknown origin) by fluorescence-based assay; type: ADME
Sequence of Cytochrome P450 3A4 (P08684 whole entry): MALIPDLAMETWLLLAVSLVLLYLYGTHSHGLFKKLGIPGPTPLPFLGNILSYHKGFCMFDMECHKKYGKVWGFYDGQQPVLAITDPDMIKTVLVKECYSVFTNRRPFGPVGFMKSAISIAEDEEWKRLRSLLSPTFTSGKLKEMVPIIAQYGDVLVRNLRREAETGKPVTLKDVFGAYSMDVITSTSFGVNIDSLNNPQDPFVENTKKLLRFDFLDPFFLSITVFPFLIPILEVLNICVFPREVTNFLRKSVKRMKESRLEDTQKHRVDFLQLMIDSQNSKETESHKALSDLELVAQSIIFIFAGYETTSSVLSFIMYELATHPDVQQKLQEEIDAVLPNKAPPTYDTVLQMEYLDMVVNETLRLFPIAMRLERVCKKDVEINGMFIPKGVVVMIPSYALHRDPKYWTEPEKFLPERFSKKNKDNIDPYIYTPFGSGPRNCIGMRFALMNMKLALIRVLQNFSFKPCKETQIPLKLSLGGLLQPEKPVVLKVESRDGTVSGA

[3] = Metabolic stability in rat liver microsomes assessed as parent compound remaining at 1 uM incubated for 30 mins; type: ADME, Microsome; conditions: 0.5 h; summary of the method: as §1
Cytochrome P450 2C19 = Cytochrome P450 2C19 (Homo sapiens, UniProt P33261); assay: Inhibition of recombinant CYP2C19 (unknown origin) by fluorescence-based assay; type: ADME; summary of the method: as §2
Sequence of Cytochrome P450 2C19 (P33261 whole entry): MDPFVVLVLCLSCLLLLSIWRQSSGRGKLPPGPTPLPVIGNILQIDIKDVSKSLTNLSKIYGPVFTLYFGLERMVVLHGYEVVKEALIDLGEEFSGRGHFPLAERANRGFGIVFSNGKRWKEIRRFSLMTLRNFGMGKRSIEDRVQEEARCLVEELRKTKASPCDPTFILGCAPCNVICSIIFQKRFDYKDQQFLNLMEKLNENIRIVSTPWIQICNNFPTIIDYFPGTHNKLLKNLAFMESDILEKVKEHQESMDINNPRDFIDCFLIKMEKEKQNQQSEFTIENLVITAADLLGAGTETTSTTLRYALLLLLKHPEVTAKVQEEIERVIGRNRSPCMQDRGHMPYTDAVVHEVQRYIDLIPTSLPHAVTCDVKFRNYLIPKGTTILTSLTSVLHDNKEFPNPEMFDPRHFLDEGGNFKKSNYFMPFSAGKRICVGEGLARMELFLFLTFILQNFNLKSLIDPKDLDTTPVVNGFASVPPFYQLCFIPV

Cytochrome P450 2C9 = Cytochrome P450 2C9 (Homo sapiens, UniProt P11712); assay: Inhibition of recombinant CYP2C9 (unknown origin) by fluorescence-based assay; type: ADME; summary of the method: as §2
Sequence of Cytochrome P450 2C9 (P11712 whole entry): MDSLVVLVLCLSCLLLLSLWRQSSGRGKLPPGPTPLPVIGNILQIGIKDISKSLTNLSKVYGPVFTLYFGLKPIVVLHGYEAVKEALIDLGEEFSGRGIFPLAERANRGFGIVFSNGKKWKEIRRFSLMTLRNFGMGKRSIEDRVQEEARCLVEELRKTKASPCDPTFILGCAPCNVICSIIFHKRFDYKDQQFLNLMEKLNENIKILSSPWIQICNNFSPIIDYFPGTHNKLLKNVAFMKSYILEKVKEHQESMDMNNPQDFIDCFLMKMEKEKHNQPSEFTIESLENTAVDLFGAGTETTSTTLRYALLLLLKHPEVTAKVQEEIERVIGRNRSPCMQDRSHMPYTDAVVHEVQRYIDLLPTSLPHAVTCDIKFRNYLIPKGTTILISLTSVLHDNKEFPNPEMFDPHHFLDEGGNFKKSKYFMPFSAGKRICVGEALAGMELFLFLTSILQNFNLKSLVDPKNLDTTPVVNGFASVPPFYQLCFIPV

[4] = Metabolic stability in human liver microsomes assessed as parent compound remaining at 1 uM incubated for 30 mins; type: ADME, Microsome; conditions: for Stabilty: microsomes, 0.5 h, 1 µM; summary of the method: as §1

Structure (SMILES) | solubility kinetic [1] | pIC50 (Gamma-secretase) | Stabilty [2] | Stabilty [3] | Stabilty [4] | also measured
COc1nc(-c2csc(Nc3c4c(nn3C3CCCCC3)CCCC4)n2)ccc1-n1cnc(C)c1 | < 1.6 µM | 7.20 | – | – | – | –
COc1nc(-c2csc(Nc3c4c(nn3C3CCCC3)CCCC4)n2)ccc1-n1cnc(C)c1 | 1.8 µM (≈ 0.856 µg/mL) | 7.08 | – | – | – | –
COc1nc(-c2csc(Nc3cc(C(C)(C)C)nn3CC(F)(F)F)n2)ccc1-n1cnc(C)c1 | 1.7 µM (≈ 0.836 µg/mL) | 7.14 | 93% | 90% | 47% | pIC50 (Cytochrome P450 1A2): 4.74; pIC50 (Cytochrome P450 2D6): < 4.00; pIC50 (Cytochrome P450 3A4): 6.00; pIC50 (Cytochrome P450 2C19): 5.05; pIC50 (Cytochrome P450 2C9): 4.70
COc1nc(-c2csc(Nc3c4c(nn3C3CCN(C)CC3)CCCC4)n2)ccc1-n1cnc(C)c1 | 92 µM (≈ 46.4 µg/mL) | < 6.00 | – | – | – | –
COc1nc(-c2csc(Nc3c4c(nn3C3CCC3)CCCC4)n2)ccc1-n1cnc(C)c1 | 30 µM (≈ 13.8 µg/mL) | 7.19 | 44% | 42% | 9.5% | pIC50 (Cytochrome P450 1A2): < 4.00; pIC50 (Cytochrome P450 2D6): < 4.00; pIC50 (Cytochrome P450 3A4): 6.23; pIC50 (Cytochrome P450 2C19): 5.80; pIC50 (Cytochrome P450 2C9): 6.18
COc1nc(-c2csc(Nc3cc(C(C)(C)C)nn3CCF)n2)ccc1-n1cnc(C)c1 | 3.3 µM (≈ 1.5 µg/mL) | 7.14 | 67% | 86% | 49% | pIC50 (Cytochrome P450 1A2): 4.19; pIC50 (Cytochrome P450 2D6): < 4.00; pIC50 (Cytochrome P450 3A4): 7.40; pIC50 (Cytochrome P450 2C19): 5.48; pIC50 (Cytochrome P450 2C9): 5.39
COc1cc(-c2csc(Nc3c4c(nn3C)CCCC4)n2)ccc1-n1cnc(C)c1 | – | 6.83 | – | – | – | –
COc1nc(-c2csc(Nc3c4c(nn3C(C)C)CCC4)n2)ccc1-n1cnc(C)c1 | 5.7 µM (≈ 2.48 µg/mL) | 7.05 | 34% | 56% | 23% | –
CCCn1nc(C(C)(C)C)cc1Nc1nc(-c2ccc(-n3cnc(C)c3)c(OC)n2)cs1 | 2.1 µM (≈ 0.948 µg/mL) | 7.00 | – | – | – | –
COc1nc(-c2csc(Nc3cc(C(F)(F)F)nn3CC(F)(F)F)n2)ccc1-n1cnc(C)c1 | 2 µM (≈ 1.01 µg/mL) | 6.70 | – | – | – | –
COc1nc(-c2csc(Nc3c4c(nn3CCCO)CCCC4)n2)ccc1-n1cnc(C)c1 | 23 µM (≈ 10.7 µg/mL) | 7.30 | 32% | 52% | 17% | pIC50 (Cytochrome P450 1A2): < 4.00; pIC50 (Cytochrome P450 2D6): < 4.00; pIC50 (Cytochrome P450 3A4): 5.66; pIC50 (Cytochrome P450 2C19): 4.51; pIC50 (Cytochrome P450 2C9): < 4.00
CCn1nc(C(C)(C)C)cc1Nc1nc(-c2ccc(-n3cnc(C)c3)c(OC)c2)cs1 | – | 7.02 | – | – | – | –
COc1nc(-c2csc(Nc3c4c(nn3C3CCOCC3)CCCC4)n2)ccc1-n1cnc(C)c1 | 4.7 µM (≈ 2.31 µg/mL) | 6.99 | – | – | – | –
COc1nc(-c2csc(Nc3c4c(nn3C)CCCC4)n2)ccc1-n1cnc(C)c1 | 15 µM (≈ 6.32 µg/mL) | 6.98 | 34% | 60% | 36% | –
CCn1nc2c(c1Nc1nc(-c3ccc(-n4cnc(C)c4)cc3)cs1)CCCC2 | – | 6.18 | – | – | – | –
Cc1cn(-c2ccc(-c3csc(Nc4c5c(nn4C)CCCC5)n3)cn2)cn1 | – | < 6.00 | – | – | – | –
CCn1nc(C(C)(C)C)cc1Nc1nc(-c2ccc(-n3cnc(C)c3)nc2)cs1 | < 1.6 µM | 6.53 | 87% | 60% | 43% | –
CCCn1nc2c(c1Nc1nc(-c3ccc(-n4cnc(C)c4)c(OC)n3)cs1)CCCC2 | < 1.6 µM | 7.32 | – | – | – | –
COc1nc(-c2csc(Nc3c4c(nn3C3CCOC3)CCCC4)n2)ccc1-n1cnc(C)c1 (racemic) | 19 µM (≈ 9.07 µg/mL) | 6.99 | 70% | 42% | 2.1% | –
CCn1nc2c(c1Nc1nc(-c3cnc(-n4cnc(C)c4)c(OC)n3)cs1)CCCC2 | < 1.6 µM | 7.05 | – | – | – | –
COc1nc(-c2csc(Nc3c4c(nn3C(C)(C)C)CCC4)n2)ccc1-n1cnc(C)c1 | 3.9 µM (≈ 1.75 µg/mL) | 7.21 | 20% | 55% | 21% | –
CCn1nccc1Nc1nc(-c2ccc(-n3cnc(C)c3)c(OC)n2)cs1 | – | < 6.00 | – | – | – | –
CCn1nc2c(c1N(C)c1nc(-c3ccc(-n4cnc(C)c4)c(OC)n3)cs1)CCCC2 | 3.4 µM (≈ 1.53 µg/mL) | 6.20 | – | – | – | –

Structure (SMILES) | solubility kinetic [1] | pIC50 (Gamma-secretase) | Stabilty [2] | Stabilty [3] | Stabilty [4] | also measured
CCn1nc2c(c1Nc1nc(-c3ccc(-n4cnc(C)c4)c(OC)n3)cs1)C(C)CC2(C)C (racemic) | 9.2 µM (≈ 4.27 µg/mL) | 7.14 | 21% | 38% | 12% | pIC50 (Cytochrome P450 1A2): < 4.00; pIC50 (Cytochrome P450 2D6): < 4.00; pIC50 (Cytochrome P450 3A4): 5.82; pIC50 (Cytochrome P450 2C19): 4.48; pIC50 (Cytochrome P450 2C9): 4.46
CCn1nc2c(c1Nc1nc(-c3ccc(-n4cnc(C)c4)nc3)cs1)CCCC2 | – | < 6.00 | – | – | – | –
COc1nc(-c2csc(Nc3c4c(nn3CCN3CCOCC3)CCCC4)n2)ccc1-n1cnc(C)c1 | 70 µM (≈ 36.4 µg/mL) | 6.75 | 11% | 22% | 0% | –
COc1nc(-c2csc(Nc3cc(C(C)(C)C)nn3C)n2)ccc1-n1cnc(C)c1 | – | 6.87 | – | – | – | –
COc1nc(-c2csc(Nc3cc(C(C)(C)C)nn3C(C)(C)C)n2)ccc1-n1cnc(C)c1 | < 1.6 µM | 7.40 | – | – | – | –
COc1cc(-c2csc(Nc3cc(C(C)(C)C)nn3C)n2)ccc1-n1cnc(C)c1 | – | 6.60 | 92% | 76% | 60% | –
COc1nc(-c2csc(Nc3c4c(nn3C(C)C)CCCC4)n2)ccc1-n1cnc(C)c1 | 3.3 µM (≈ 1.48 µg/mL) | 7.34 | 45% | 64% | 10% | –
Cc1cn(-c2ccc(-c3csc(Nc4cc(C(C)(C)C)nn4C)n3)cn2)cn1 | – | 6.23 | – | – | – | –
COc1nc(-c2csc(Nc3c4c(nn3C3CCC3)CCC4)n2)ccc1-n1cnc(C)c1 | 2.7 µM (≈ 1.21 µg/mL) | 7.68 | 26% | 37% | 3% | –
CCn1nc2c(c1Nc1nc(-c3ccc(-n4cnc(C)c4)c(OC)n3)cs1)CCC2(C)C | 8.8 µM (≈ 3.96 µg/mL) | 6.96 | 49% | 61% | 31% | pIC50 (Cytochrome P450 1A2): < 4.00; pIC50 (Cytochrome P450 2D6): < 4.00; pIC50 (Cytochrome P450 3A4): 6.12; pIC50 (Cytochrome P450 2C19): 4.82; pIC50 (Cytochrome P450 2C9): 4.32
CCn1nc(C(C)C)cc1Nc1nc(-c2ccc(-n3cnc(C)c3)c(OC)n2)cs1 | – | 6.74 | – | – | – | –
COc1nc(-c2csc(Nc3cc(C(F)(F)F)nn3C(C)(C)C)n2)ccc1-n1cnc(C)c1 | < 1.6 µM | 6.90 | – | – | – | –
Cc1cn(-c2ccc(-c3csc(Nc4cc(C(C)(C)C)nn4C)n3)cc2)cn1 | – | 6.56 | – | – | – | –
CCn1nc(C(C)(C)C)cc1Nc1nc(-c2ccc(-n3cnc(C)c3)c(OC)n2)cs1 | 15 µM (≈ 6.56 µg/mL) | 6.94 | 67% | 89% | 38% | –
Cc1cn(-c2ccc(-c3csc(Nc4c5c(nn4C)CCCC5)n3)cc2)cn1 | – | 6.34 | 84% | 56% | – | remaining at 0.5 h, 1 µM ([4]; liver microsomes): 55%
CCn1nc2c(c1Nc1nc(-c3ccc(-n4cnc(C)c4)c(O)n3)cs1)CCCC2 | – | 6.33 | – | – | – | –
COc1nc(-c2csc(Nc3c4c(nn3CC(F)(F)F)CCCC4)n2)ccc1-n1cnc(C)c1 | 7.4 µM (≈ 3.62 µg/mL) | 7.24 | 39% | 41% | 13% | –
CCn1nc2c(c1Nc1nc(-c3ccc(-n4cnc(C)c4)c(OC)c3)cs1)CCCC2 | 4.6 µM (≈ 2 µg/mL) | 6.77 | – | – | – | –
CCn1nc(C(C)(C)C)cc1Nc1nc(-c2ccc(-n3cnc(C)c3)cc2)cs1 | – | 6.47 | – | – | – | –
COc1nc(-c2csc(Nc3c4c(nn3CCCN3CCOCC3)CCCC4)n2)ccc1-n1cnc(C)c1 | 39 µM (≈ 20.9 µg/mL) | 6.90 | 0.7% | 6.4% | 1.9% | –
COCCn1nc2c(c1Nc1nc(-c3ccc(-n4cnc(C)c4)c(OC)n3)cs1)CCCC2 | 20 µM (≈ 9.31 µg/mL) | 6.84 | 29% | 45% | 1.8% | –
COc1nc(-c2csc(Nc3c4c(nn3CCN3CCCCC3)CCCC4)n2)ccc1-n1cnc(C)c1 | 46 µM (≈ 23.9 µg/mL) | 6.68 | – | – | – | –
